Consider two compounds from PMC9773939 (ACS Omega, 2022).

The subject of data set [1] is T. cruzi epimastigotes. The experiment in a line: Nitrite concentration by Griess test, T. cruzi epimastigote culture. The class given is cell-based. Particulars: 5 days, 25, 50 and 100 μM. The method in brief: (§1)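 L. infantum promastigote or T. cruzi epimastigote cultures (5 × 10^6 parasites/well) were incubated 5 days with test compound at 25, 50 and 100 μM, with untreated wells as controls. Supernatants were mixed with 1% sulfanilamide in 50% acetic acid, then after 15 min with 1% N-naphthylethylenediamine in 50% acetic acid, and read at 540 nm. Nitrite (μM) was taken from a sodium nitrite standard curve (detection limit 1.56 μM). Run in triplicate.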
(The Griess reaction detects nitrite, a stable product of nitric oxide.)

The test system of data set [2] is L. infantum promastigotes. As to the kind of experiment: Nitrite concentration by Griess test, L. infantum promastigote culture. It is filed as cell-based. As to conditions: 5 days, 25, 50 and 100 μM. The method in brief:
as §1

Data set [3] in a line: Cytotoxicity on J774.1A macrophages. It is filed as cell-based. Particulars: mouse, J774.1A macrophages, J774.1A macrophage, CC50, 48 h, MTT. The method in brief: (§2)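 Peritoneal or J774.1A macrophages were grown in DMEM with 10% heat-inactivated FBS, L-glutamine and penicillin/streptomycin. Cells were seeded at 5 × 10^4 cells/well for 24 h at 37 °C, 5% CO2, then given test compound at 10–100 μM (from 25,000 μM DMSO stock) for 48 h. MTT (0.4 mg/mL, 4 h, 37 °C) was dissolved in DMSO and read at 570 nm. Cytotoxicity was expressed relative to negative controls. At least three experiments.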

The nature of data set [4]: Solubility, qualitative remarks. The class given is physicochemical. Particulars: qualitative remark.
For data set [5], the system named is promastigotes of L. braziliensis. The experiment in a line: In vitro growth inhibition of L. braziliensis promastigotes. It is filed as cell-based, Leishmania (V) braziliensis (MHOM/BR/75/M2903). Particulars: Leishmania braziliensis, read-out: promastigote, IC50 L. braziliensis.
Data set [6] relates to amastigotes of L. braziliensis. The experiment in a line: Ex vivo antiamastigote activity of L. braziliensis. The class given is cell-based, L. braziliensis (MHOM/BZ/82/M2903). As to conditions: Leishmania braziliensis, 48 h, read-out: amastigote, IC50 L. braziliensis. The method in brief: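 L. braziliensis MHOM/BZ/82/M2903 amastigotes were taken from footpad lesions of infected BALB/c mice. Macrophages were removed by brief centrifugation (3000 rpm, 2–3 min). Amastigotes were kept at 37 °C, pH 5.5, in supplemented M199 with 10% FCS. At 2 × 10^6/mL they were exposed to 1.0–50.0 μM test compound (controls 1% DMSO). At 48 h parasites were counted in a Neubauer chamber against untreated controls. S.I. = peritoneal macrophage CC50 / amastigote IC50.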

Data set [7] relates to epimastigotes of T. cruzi. The experiment in a line: In vitro anti-T. cruzi evaluation on epimastigotes. It is filed as cell-based, T. cruzi (CL Brener clone). The method in brief:
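Turbidity (A595) was read at day 0 and day 5. PGI was calculated relative to untreated controls, with single-point PGI at 25 μM. IC50 is the concentration […]. At least three experiments.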

Data set [8] concerns promastigotes of L. infantum. As to the kind of experiment: In vitro growth inhibition of L. infantum promastigotes. As to conditions: Leishmania infantum, 72 h, read-out: promastigote, IC50 L. infantum. The class given is cell-based, Leishmania infantum (MHOM MA67I7MAP263). In outline:
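L. infantum MHOM MA67I7MAP263 promastigotes at 2 × 10^6 parasites/mL were exposed to 0.5–25 μM test compound for 72 h at 25 °C. Dilutions came from a 3000 μM DMSO stock, with final DMSO ≤1%. MTT (0.4 mg/mL) was added for 4 h at 37 °C, formazan was dissolved in DMSO and read at 570 nm. Inhibition was calculated against untreated controls. At least three experiments, mean ± SD.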

Data set [9] concerns epimastigotes of T. cruzi. As to the kind of experiment: Antifolate activity: IC50 on T. cruzi epimastigotes with and without folic acid. Particulars: presence vs absence of D,L-folic acid. It is filed as cell-based. The method in brief: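 T. cruzi epimastigotes were treated with test compound with or without D,L-folic acid, following the epimastigote turbidimetric viability protocol (120 h, 25 °C, A595). IC50 was determined in each condition and compared.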

Data set [10] relates to promastigotes of L. infantum. It is filed as cell-based. Particulars: presence vs absence of D,L-folic acid. In outline: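 L. infantum promastigotes were treated with test compound with or without D,L-folic acid, following the promastigote MTT viability protocol (72 h, 25 °C, formazan read at 570 nm). IC50 was determined in each condition and compared.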
Data set [11] deals with promastigotes of L. infantum. As to the kind of experiment: Effect of metal cations on IC50 on L. infantum promastigotes. As to conditions: Leishmania parasites, metal cation at 1 μM. The class given is cell-based. The method in brief: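 L. infantum promastigotes were treated with test compound alone or with a metal cation (Fe3+, Cu2+ or Zn2+) at 1 μM, following the promastigote MTT viability protocol. IC50 was determined with and without the cation and compared.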

Data set [12] can be described thus: Cytotoxicity on primary peritoneal macrophages. Particulars: mouse, primary peritoneal macrophages, peritoneal macrophage, CC50, 48 h, MTT. The class given is cell-based, mouse. In outline: as §2
In data set [13] the test system is Salmonella typhimurium TA 98 strain. As to the kind of experiment: Mutagenicity Ames test. The class given is cell-based.
The nature of data set [14]: Oxidative decomposition followed by NMR. The class given is physicochemical. Particulars: 2 weeks of incubation with H2O2.
For data set [15], the system named is J774.1A macrophages. Particulars: read-out: J774.1A macrophage, CC50; cited from earlier work.
Data set [16] concerns epimastigotes of T. cruzi. Particulars: cited from earlier work.
Where [17] appears, read: CC50 (J774.1A) / IC50 of epimastigotes (T. cruzi).

One may read the IC50 as the concentration at which inhibition is half-maximal.

Like-named read-outs stand apart in the source and are kept apart here. Marks after values point to notes of the source that are not given here.

With `NNc1nc(-c2ccc(Cl)cc2)nc2ccccc12` [3c, (Z)-1-(2-(4-chlorophenyl)quinazolin-4(3H)-ylidene)hydrazine], the “nitrite ion production (Griess test)” value in data set [1] and in data set [2] was “appreciable amount of nitrite ion in sub-micromolar ranges” throughout. Further, the figures for the CC50 at 48 h in [3] and in data set [12] were 105 ± 5.66 µM and 89.9 ± 3.77 µM, respectively. Further, the solubility in culture result in [4] is “appreciable solubility”. For the same compound, the IC50 turned out to be 5.12 ± 0.32 µM in data set [5]; 8.96 ± 0.53 µM in data set [6]; 11.5 ± 0.49 µM in data set [7] (Trypanosoma cruzi, 120 h, read-out: epimastigote, IC50 T. cruzi); 1.56 ± 0.09 µM in data set [8]. In addition, in data set [7] (setting [17]), the “S.I.T.cruzi (selectivity index), column epimastigote, IC50 (μM) T. cruzi (S.I.T.cruzi)” value came to 9.1. The “change of IC50 on addition of folic acid (FA)” value in data set [9] is given as “Increasing IC50 values by about twofold”; in data set [10], “modest increase in IC50”. In data set [11], the “change of IC50 in the presence of Cu2+” value is on record as “increase in IC50 values”. Moreover, the revertants number is given as 8.0 ± 2.0 in [13] (dose 27.9 μg/plate); 4.5 ± 2.0 in [13] (dose 37.2 μg/plate); 5.0 ± 0.5 in data set [13] (dose 55.8 μg/plate); 8.0 ± 1.0 in [13] (dose 111.7 μg/plate); 9.5 ± 0.5 in data set [13] (dose 335.0 μg/plate). In addition, in data set [14], the “decomposition under oxidative conditions” value is listed as “decomposed in at least three additional products”.
As for `CC1CS(=O)(=O)CCN1/N=C/c1ccc([N+](=O)[O-])o1` (centres unmarked) [nifurtimox], the CC50 in data set [15] was 280 ± 4 µM. In addition, the “change of IC50 on addition of folic acid (FA)” value in data set [9] is on record as “not affected”. Moreover, in data set [16] (setting [17]), the “S.I.T.cruzi (selectivity index)” value is reported as 36 ^c. In data set [16] (read-out: epimastigote, IC50 T. cruzi, anti-Chagasic reference), the IC50 was 7.7 ± 0.5 µM.
